From ChEMBL document CHEMBL4304834, “3-Amino-chromanes and Tetrahydroquinolines as Selective 5-HT2B, 5-HT7, or σ1 Receptor Ligands” (ACS Med Chem Lett, 2019) come the findings set out here.

The species entered for experiment [1] is Homo sapiens. Kind of experiment: Selectivity index, ratio of Ki for human recombinant adrenergic Alpha2B receptor to Ki for human recombinant sigma1 receptor. In short, it runs like this:
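Both Ki values in each ratio come from NIMH Psychoactive Drug Screening Program radioligand binding. […] Other targets were given full binding curves, measured in triplicate, and Ki was taken from a sigmoidal curve fit. Some values were repeated in duplicate or triplicate independent experiments.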

For experiment [2], the species on record is Homo sapiens. Kind of experiment: Selectivity index, ratio of Ki for human recombinant 5-HT2C receptor to Ki for human recombinant sigma1 receptor.
The species entered for experiment [3] is Homo sapiens. Kind of experiment: Selectivity index, ratio of Ki for human recombinant 5-HT6 receptor to Ki for human recombinant sigma1 receptor.
Experiment [4] addresses Alpha-2A adrenergic receptor (Homo sapiens) (UniProt P08913). Put plainly: Displacement of [3H]-Rauwolscine from human recombinant adrenergic Alpha2A receptor expressed in stable MDCK cells at 10 uM after 90 mins by microbeta scintillation counting method relative to control. It is filed as cell-based.

Chain of Alpha-2A adrenergic receptor (Homo sapiens) (P08913 whole entry): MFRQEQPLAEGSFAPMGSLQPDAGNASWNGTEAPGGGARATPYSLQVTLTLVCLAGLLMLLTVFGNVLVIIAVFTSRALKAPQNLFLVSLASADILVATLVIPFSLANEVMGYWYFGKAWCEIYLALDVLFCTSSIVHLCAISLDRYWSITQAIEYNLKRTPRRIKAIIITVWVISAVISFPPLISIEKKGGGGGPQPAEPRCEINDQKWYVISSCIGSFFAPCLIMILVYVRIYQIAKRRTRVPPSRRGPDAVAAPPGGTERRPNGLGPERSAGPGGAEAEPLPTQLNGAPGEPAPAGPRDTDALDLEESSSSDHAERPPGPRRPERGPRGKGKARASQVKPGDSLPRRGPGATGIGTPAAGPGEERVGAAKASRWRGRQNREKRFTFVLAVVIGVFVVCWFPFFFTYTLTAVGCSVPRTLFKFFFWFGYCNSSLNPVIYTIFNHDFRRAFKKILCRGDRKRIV

`COc1cc(OC)c2c(c1)OC[C@@]1(C)NCC[C@@H]21` (racemic): the Ratio Ki in the experiment filed under Homo sapiens [1], in the experiment filed under Homo sapiens [2] and in the experiment filed under Homo sapiens [3] was > 20 each time.
As a reminder, the inhibition is the percentage by which the read-out fell short of the control. On to `CC[C@H]1c2cc(C)ccc2OC[C@@]1(C)N` (racemic), for which the inhibition in experiment [4] is < 50%.
